Test results taken from ChEMBL document CHEMBL4396876, “Antisulfatase, Osteogenic, and Anticancer Activities of Steroid Sulfatase Inhibitor EO-33 in Mice” (J Med Chem, 2019).

How the values were obtained:
[1] = system: Mus musculus; assay: Anti-estrogenic activity in ovariectomized Balb/c mouse assessed as reversal of E1-induced estrogenic effect at 30 mg/kg, sc administered once daily starting from day 2 to day 10 using MC/EtOH formulation and E1 addition on day 5 to 10 measured on day 11; assay type: organism-based; conditions: in vivo
Procedure, shortened: (§1)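 Female Balb/c mice (15–20 g) ovariectomized under isoflurane, 5/group. Inhibitor given SC in 0.1 mL MC:EtOH (92:8) on days 2–10. E1S (2 µg/mouse, BID) or E1 (0.06 µg/mouse, ID) given SC on days 5–10. Vehicle controls included. Uterus dissected and weighed on day 11. Means ± SEM.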

[2] = Toxicity in nu/nu Br athymic mouse xenografted with human […]-stimulated MCF7 cells assessed as effect on liver at 30 mg/kg, sc administered 6 days per week for […] using MC/EtOH formulation measured 3 hrs post-last dose by necropsy analysis; assay type: organism-based; conditions: in vivo
Procedure, shortened: (§2)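 MCF-7 cells (grown in DME-F12 with 5% FBS and 1 nM estradiol) inoculated SC at 4.1 x 10^6 cells in 30% Matrigel into both flanks of bilaterally ovariectomized nude mice, three days after surgery; E2S 50 µg/mouse SC three times weekly. Test agent SC 6 days/week in 0.1 mL MC:EtOH (92:8) for 28 days; vehicle-only controls. Mice weighed and killed 3 h after last dose; livers removed.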

[3] = Plasma concentration in Balb/c mouse at 2 mg/kg, sc administered as single dose using MC/EtOH formulation measured after 12 hrs by LC-MS/MS analysis; assay type: ADME, organism-based
Procedure, shortened: (§3)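 Female Balb/c mice, fasted 8 h with free water, given a single dose in 0.1 mL vehicle: EO-33 dissolved in EtOH, then aqueous 0.4% methylcellulose added to a final 8% EtOH. Sacrificed under isoflurane at 1, 3, 7, 12 and 24 h (2–3 mice/group). Cardiac blood collected into K-EDTA and plasma stored at −80 °C. LC-MS/MS on 100 µL plasma. AUC0-24h taken from the five time points.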

[4] = AUC (0 to 24 hrs) in Balb/c mouse at 10 mg/kg, sc administered as single dose using MC/EtOH formulation by LC-MS/MS analysis; assay type: ADME, organism-based; design: dose 10 mg/kg, time < 24 hr, route subcutaneous; conditions: in vivo; procedure, shortened: as §3
[5] = system: Mus musculus; assay: (§4) Ex vivo inhibition of STS in ovariectomized Balb/c mouse liver homogenates assessed as reduction in transformation of [3H]-E1S into [3H]-E1 at 30 mg/kg, sc administered twice daily starting from day 2 to day 10 using MC/EtOH formulation and E1S addition on day 5 to 10 measured on day 11 by liquid scintillation counting method relative to control; assay type: functional
Procedure, shortened: (§5)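 Livers collected on day 11 from the OVX Balb/c uterotrophic protocol and homogenized in cold pH 7.4 phosphate buffer with protease inhibitors. 2000 g supernatant, 100 or 500 µg protein, incubated with [3H]-E1S/E1S (final 1 µM) in PBS for 2 h at 37 °C. Xylene extraction, then scintillation counting of both phases. Result given as % E1 formed. Triplicate.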

[6] = system: Mus musculus; assay: In vivo inhibition of STS in sc-dosed ovariectomized Balb/c mouse assessed as reduction in E1S-stimulated uterus weight administered twice daily starting from day 2 to day 10 using MC/EtOH formulation and E1S addition on day 5 to 10 measured on day 11; assay type: functional, organism-based; procedure, shortened: as §1
[7] = system: Mus musculus; assay: In vivo inhibition of STS in ovariectomized Balb/c mouse assessed as reduction in E1S-stimulated uterus weight at 30 mg/kg, sc administered twice daily starting from day 2 to day 10 using MC/EtOH formulation and E1S addition on day 5 to 10 measured on day 11 relative to control; assay type: functional; procedure, shortened: as §1
[8] = system: Mus musculus; assay: In vivo inhibition of STS in ovariectomized Balb/c mouse assessed as reduction in E1S-stimulated uterus weight at 15 mg/kg, sc administered twice daily starting from day 2 to day 10 using MC/EtOH formulation and E1S addition on day 5 to 10 measured on day 11 relative to control; assay type: functional; procedure, shortened: as §1
[9] = Plasma concentration in Balb/c mouse at 30 mg/kg, sc administered as single dose using MC/EtOH formulation measured after 24 hrs by LC-MS/MS analysis; assay type: ADME, organism-based; procedure, shortened: as §3
[10] = Hepatotoxicity in ovariectomized-induced C57BL/6 mouse model of osteoporosis assessed as effect on liver weight at 30 mg/kg, sc administered 6 days per week for 70 days using MC/EtOH formulation measured post last dose by necropsy analysis; assay type: toxicity, organism-based; conditions: in vivo
[11] = Plasma concentration in Balb/c mouse at 30 mg/kg, sc administered as single dose using MC/EtOH formulation measured after 12 hrs by LC-MS/MS analysis; assay type: ADME, organism-based; procedure, shortened: as §3
[12] = system: Mus musculus; assay: as §4, with “15” for “30”; assay type: functional; procedure, shortened: as §5
[13] = Plasma concentration in Balb/c mouse at 10 mg/kg, sc administered as single dose using MC/EtOH formulation measured at 1 hr by LC-MS/MS analysis; assay type: ADME, organism-based; procedure, shortened: as §3
[14] = Plasma concentration in Balb/c mouse at 2 mg/kg, sc administered as single dose using MC/EtOH formulation measured after 3 hrs by LC-MS/MS analysis; assay type: ADME, organism-based; procedure, shortened: as §3
[15] = Plasma concentration in Balb/c mouse at 30 mg/kg, sc administered as single dose using MC/EtOH formulation measured after 3 hrs by LC-MS/MS analysis; assay type: ADME, organism-based; procedure, shortened: as §3
[16] = system: MCF7; assay: Antitumor activity against human MCF7 cells xenografted in nu/nu Br athymic mouse assessed as effect on […]-stimulated tumor growth by measuring tumor size at 30 mg/kg, sc administered 6 days per week for […] using MC/EtOH formulation measured post-last dose (reference value: 171 %); assay type: functional
[17] = Lipophilicity, log P of the compound; assay type: physicochemical; conditions: octanol/water
[18] = Toxicity in nu/nu Br athymic mouse xenografted with human […]-stimulated MCF7 cells assessed as effect on kidneys at 30 mg/kg, sc administered 6 days per week […] using MC/EtOH formulation measured 3 hrs post-last dose by necropsy analysis; assay type: organism-based; conditions: in vivo; procedure, shortened: as §2
[19] = Plasma concentration in Balb/c mouse at 10 mg/kg, sc administered as single dose using MC/EtOH formulation measured after 24 hrs by LC-MS/MS analysis; assay type: ADME, organism-based; procedure, shortened: as §3
[20] = Plasma concentration in Balb/c mouse at 10 mg/kg, sc administered as single dose using MC/EtOH formulation measured after 7 hrs by LC-MS/MS analysis; assay type: ADME, organism-based; procedure, shortened: as §3
[21] = system: Mus musculus; assay: Estrogenic activity in ovariectomized-induced C57BL/6 mouse model of osteoporosis assessed as stimulation of uterus weight at 30 mg/kg, sc administered 6 days per week for 70 days using MC/EtOH formulation measured post last dose by necropsy analysis; assay type: ADME, organism-based; conditions: in vivo
[22] = Toxicity in nu/nu Br athymic mouse xenografted with human E2S-stimulated MCF7 cells assessed as whitish deposit at injection site at 30 mg/kg, sc administered 6 days per week for 28 days using MC/EtOH formulation by TLC analysis; conditions: in vivo
[23] = Plasma concentration in Balb/c mouse at 30 mg/kg, sc administered as single dose using MC/EtOH formulation measured at 1 hr by LC-MS/MS analysis; assay type: ADME, organism-based; procedure, shortened: as §3
[24] = Plasma concentration in Balb/c mouse at 30 mg/kg, po administered via gavage as single dose using MC/EtOH formulation measured at 1 hr by LC-MS/MS analysis; assay type: ADME, organism-based; procedure, shortened: as §3

## Cc1ccc(CN(Cc2ccc(C(=O)N3CCc4ccc(OS(N)(=O)=O)cc4C3)cc2)Cc2ccco2)s1
[1]
  Activity: Non-Toxic
[2]
  Activity: Non-Toxic
[3]
  concentration at 12 h: 1 ng/mL
[4]
  AUC(0-t) at 24 h: 5200 ng·h/mL
[5]
  inhibition in vivo at 30 mg/kg: 81%
[6]
  inhibition: Dose-dependent effect
[7]
  inhibition in vivo at 30 mg/kg: 69%
[8]
  inhibition in vivo at 15 mg/kg: 49%
[9]
  concentration at 24 h: 13 ng/mL
[10]
  Activity: Non-Toxic
[11]
  concentration at 12 h: 64 ng/mL
[12]
  inhibition in vivo at 15 mg/kg: 71%
[13]
  concentration at 1 h: 2600 ng/mL
[14]
  concentration at 3 h: 33 ng/mL
[15]
  concentration at 3 h: 2190 ng/mL
[16]
  Activity: 72%
[17]
  logP: 4.02
[18]
  Activity: Non-Toxic
[19]
  concentration at 24 h: 2 ng/mL
[20]
  concentration at 7 h: 15 ng/mL
[21]
  Activity: Non-Toxic
[22]
  Activity: Toxic
[23]
  concentration at 1 h: 2600 ng/mL
[24]
  concentration at 1 h: 308 ng/mL
